The subject of test [1] is Aphis gossypii. Nature of the test: Pesticidal activity against Aphis gossypii (cotton aphid) third-instar nymphae grown on tender Hibiscus syriacus leaves assessed as pest mortality at 600 mg/L measured 24 hr post compound exposure. The format is functional. As to conditions: in Hibiscus syriacus. The essentials: (§1)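 Leaf-dip bioassay: over 30 healthy apterous third-instar nymphs on tender Hibiscus syriacus leaves dipped 5 s in compound diluted in distilled water with 0.05% Triton X-100, excess fluid removed. Held in illumination box at 25 ± 1 °C; mortality scored after 24 h. Tests in triplicate.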

For test [2], the system named is Plutella xylostella. Nature of the test: Pesticidal activity against Plutella xylostella (diamondback moth) second-instar larvae grown on cruciferous vegetables leaves leaves as pest mortality at 600 mg/L measured 48 hr post compound exposure. It is filed as functional. The method, boiled down: (§2)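 Over 20 second-instar larvae on cruciferous vegetable leaves dipped 5 s in compound diluted in distilled water containing 0.05% Triton X-100, excess liquid removed. Kept in illumination box at 25 ± 1 °C; mortality recorded 48 h after treatment. Each test in triplicate.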

Test [3] concerns Tetranychus cinnabarinus. Put plainly: Pesticidal activity against Tetranychus cinnabarinus (carmine spider mite) third- instar larvae grown on Phaseolus vulgaris leaves assessed as pest mortality at 600 mg/L measured 48 hr post compound exposure. It is filed as functional. The essentials: (§3)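 More than 20 third-instar mite larvae on Phaseolus vulgaris leaves dipped 5 s in compound solutions (water with 0.05% Triton X-100), excess liquor removed. Larvae held at 25 ± 1 °C in illumination box; mortality read at 48 h. Primary screen at 600 mg L⁻¹, follow-up at 400, 200, 100, 50 and 25 mg L⁻¹ with LC50 calculated. Triplicate tests.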

The test system of test [4] is Tetranychus cinnabarinus. Nature of the test: Pesticidal activity against Tetranychus cinnabarinus (carmine spider mite) third- instar larvae grown on Phaseolus vulgaris leaves assessed as pest mortality at 50 mg/L measured 48 hr post compound exposure. It is filed as functional. The essentials:
as §3

Test [5] has as its system Plutella xylostella. Nature of the test: Pesticidal activity against Plutella xylostella (diamondback moth) second-instar larvae grown on cruciferous vegetables leaves leaves as pest mortality at 0.2 mg/L measured 48 hr post compound exposure. It is filed as functional. The essentials:
as §2

Test [6] concerns Tetranychus cinnabarinus. Nature of the test: Pesticidal activity against Tetranychus cinnabarinus (carmine spider mite) third- instar larvae grown on Phaseolus vulgaris leaves assessed as pest mortality at 25 mg/L measured 48 hr post compound exposure. The format is functional. The method, boiled down:
as §3

The test system of test [7] is Tetranychus cinnabarinus. Nature of the test: Pesticidal activity against Tetranychus cinnabarinus (carmine spider mite) third- instar larvae grown on Phaseolus vulgaris leaves assessed as pest mortality at 400 mg/L measured 48 hr post compound exposure. It is filed as functional. The method, boiled down:
as §3

The test system of test [8] is Tetranychus cinnabarinus. Nature of the test: Pesticidal activity against Tetranychus cinnabarinus (carmine spider mite) third- instar larvae grown on Phaseolus vulgaris leaves assessed as pest mortality measured 48 hr post compound exposure. It is filed as functional. The essentials:
as §3

For test [9], the system named is Tetranychus cinnabarinus. Nature of the test: Pesticidal activity against Tetranychus cinnabarinus (carmine spider mite) third- instar larvae grown on Phaseolus vulgaris leaves assessed as pest mortality at 100 mg/L measured 48 hr post compound exposure. It is filed as functional. The method, boiled down: as §3
Test [10] concerns Tetranychus cinnabarinus. Put plainly: Pesticidal activity against Tetranychus cinnabarinus (carmine spider mite) third- instar larvae grown on Phaseolus vulgaris leaves assessed as pest mortality at 200 mg/L measured 48 hr post compound exposure. The format is functional. The method, boiled down:
as §3

In test [11] the test system is Aphis gossypii. Nature of the test: Pesticidal activity against Aphis gossypii (cotton aphid) third-instar nymphae grown on tender Hibiscus syriacus leaves assessed as pest mortality at 200 mg/L measured 24 hr post compound exposure. The format is functional. Particulars: in Hibiscus syriacus. The essentials: as §1
The subject of test [12] is Tetranychus cinnabarinus. Put plainly: Pesticidal activity against Tetranychus cinnabarinus (carmine spider mite) third- instar larvae grown on Phaseolus vulgaris leaves assessed as reduction in larval movement at 25 to 400 mg/L measured 1 hr post compound exposure. The format is functional, organism-based. The method, boiled down:
(§4)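 Mite larvae (>20 third-instar on Phaseolus vulgaris leaves) leaf-dipped 5 s in compound at 400, 200, 100, 50 or 25 mg L⁻¹ in water with 0.05% Triton X-100, kept at 25 ± 1 °C. Movement of larvae observed at 1 h; corpse colour change to black observed at 48 h after treatment.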

Test [13] relates to Tetranychus cinnabarinus. Put plainly: Pesticidal activity against Tetranychus cinnabarinus (carmine spider mite) third- instar larvae grown on Phaseolus vulgaris leaves assessed as conversion of corpus colour to black at 25 to 400 mg/L measured 48 hr post compound exposure. It is filed as functional, organism-based. The essentials: as §4

≈ marks a conversion by molar mass, not a printed value. Calls of active or inactive are those of the source. The calls are words filed in the database; no cut-off is given here.

Turning to `CC(C)(C)CC(=O)Nc1ccc(Cl)cc1C(=O)NNCc1ccccc1F`, the mortality (usually the percentage killed) at 600 µg/mL with Aphis gossypii [1] is 1.8%; in the test with Plutella xylostella [2] it was 28%; with Tetranychus cinnabarinus [3] it was 77.6%.
As for `Cc1cc(Cl)cc(C(=O)NNCc2ccccc2F)c1NC(=O)C(C)(C)CCl`, the mortality at 600 µg/mL in the test with Aphis gossypii [1] was found to be 70.2%; in the test on Plutella xylostella [2], 100%; in the test with Tetranychus cinnabarinus [3] it was 61.1%.
For `Cc1cc(Br)cc(C(=O)NNCc2ccccc2)c1NC(=O)C(C)(C)C` the same measures were 86.1%, 50% and 64.9%.
On to `Cc1cc(Br)cc(C(=O)NNCc2ccc(Cl)cc2Cl)c1NC(=O)C(C)(C)CCl`, for which the figures for the mortality at 600 µg/mL in the test with Aphis gossypii [1], in the test on Plutella xylostella [2] and in the test on Tetranychus cinnabarinus [3] were 3.8%, 70% and 82.5%, respectively.
On to `Cc1cc(Cl)cc(C(=O)NNCc2ccc(F)cc2)c1NC(=O)C(C)(C)CCl`, for which the mortality at 600 µg/mL in the test with Aphis gossypii [1] came to 81.5%; in the test on Plutella xylostella [2], 64%; in the test with Tetranychus cinnabarinus [3], 67%.
As to `CNC(=O)c1cc(Cl)cc(C)c1NC(=O)c1cc(Br)nn1-c1ncccc1Cl` [CHLORANTRANILIPROLE], in the test on Tetranychus cinnabarinus [4], the mortality at 50 µg/mL turned out to be 13.2%. In the test with Plutella xylostella [5], the mortality at 0.2 µg/mL is 100%. The mortality at 25 µg/mL in the test on Tetranychus cinnabarinus [6] was determined as 7.4%. In addition, the mortality at 400 µg/mL in the test with Tetranychus cinnabarinus [7] turned out to be 40.7%. The LC50 – broadly, the concentration that kills 50% of the test population – with Tetranychus cinnabarinus [8] is 633 µg/mL (≈ 1310 µM). In the test on Tetranychus cinnabarinus [9], the mortality at 100 µg/mL was 17.2%. Further, the mortality at 200 µg/mL in the test on Tetranychus cinnabarinus [10] is 29.9%; with Aphis gossypii [11] it was 91.3%.
As for `Cc1cc(Br)cc(C(=O)NNCc2ccccc2Cl)c1NC(=O)C(C)(C)CCl`, the mortality at 50 µg/mL with Tetranychus cinnabarinus [4] came out at 44.9%. Moreover, the result in the test with Tetranychus cinnabarinus [12] and in the test with Tetranychus cinnabarinus [13] was Active. Besides, the mortality at 600 µg/mL was found to be 8.5% in the test on Aphis gossypii [1], 76% with Plutella xylostella [2] and 95.7% in the test with Tetranychus cinnabarinus [3]. In addition, the mortality at 25 µg/mL with Tetranychus cinnabarinus [6] stood at 36.5%. Also, in the test on Tetranychus cinnabarinus [7], the mortality at 400 µg/mL amounted to 89.6%. The LC50 in the test with Tetranychus cinnabarinus [8] came to 51.7 µg/mL (≈ 106 µM). For the same molecule, the mortality at 100 µg/mL with Tetranychus cinnabarinus [9] was 62.6%. Besides, the mortality at 200 µg/mL in the test with Tetranychus cinnabarinus [10] came out at 83.6%.
Consider `Cc1cc(Br)cc(C(=O)NNCc2ccccc2)c1NC(=O)C(C)(C)CCl`, for which the mortality at 600 µg/mL turned out to be 84.6% in the test on Aphis gossypii [1], 52% in the test with Plutella xylostella [2] and 20.3% with Tetranychus cinnabarinus [3].
For `Cc1cc(Cl)cc(C(=O)NNCc2ccccc2)c1NC(=O)C(C)(C)CCl` the same measures were 68.5%, 52% and 50.9%.
For `Cc1cccc(C(=O)NNCc2ccccc2)c1NC(=O)C(C)(C)C` the same measures were 62.3%, 52% and 16.7%.
For `Cc1cc(Cl)cc(C(=O)NNCc2ccc(F)cc2)c1NC(=O)C(C)(C)C` the same measures were 41.5%, 88% and 73.8%.
`Cc1cccc(C(=O)NNCc2cccc(C(F)(F)F)c2)c1NC(=O)CC(C)(C)C`: the mortality at 600 µg/mL in the test on Aphis gossypii [1] was 94.2%; in the test on Plutella xylostella [2], 40%; in the test on Tetranychus cinnabarinus [3] it was 57.9%.
Regarding `Cc1cc(Br)cc(C(=O)NNCc2cccc(C(F)(F)F)c2)c1NC(=O)CC(C)(C)C`, the mortality at 50 µg/mL in the test on Tetranychus cinnabarinus [4] came out at 38.4%. For the same molecule, the outcome in the test with Tetranychus cinnabarinus [12] and with Tetranychus cinnabarinus [13] was Active. Also, the mortality at 600 µg/mL is 18.7% in the test on Aphis gossypii [1], 40% in the test with Plutella xylostella [2] and 100% with Tetranychus cinnabarinus [3]. For the same molecule, the mortality at 25 µg/mL with Tetranychus cinnabarinus [6] is 26%. Besides, in the test with Tetranychus cinnabarinus [7], the mortality at 400 µg/mL came to 93.3%. The LC50 in the test with Tetranychus cinnabarinus [8] was found to be 89.8 µg/mL (≈ 179 µM). The mortality at 100 µg/mL with Tetranychus cinnabarinus [9] was 43.3%. The mortality at 200 µg/mL in the test on Tetranychus cinnabarinus [10] stood at 64.4%.

The values above are taken from ChEMBL document CHEMBL3046169, “Synthesis and bioactivity study of 2-acylamino-substituted N'-benzylbenzohydrazide derivatives” (2012).
